These results are taken from ChEMBL document CHEMBL5154905, “Reversible Monoacylglycerol Lipase Inhibitors: Discovery of a New Class of Benzylpiperidine Derivatives” (J Med Chem, 2022).

Activity calls are given as the source filed them. The rule behind the calls is not given here.

For data set [1], the target named is T1, Lysophosphatidylserine lipase ABHD12 (Mus musculus) (UniProt Q99LR1).
T1 sequence (whole entry): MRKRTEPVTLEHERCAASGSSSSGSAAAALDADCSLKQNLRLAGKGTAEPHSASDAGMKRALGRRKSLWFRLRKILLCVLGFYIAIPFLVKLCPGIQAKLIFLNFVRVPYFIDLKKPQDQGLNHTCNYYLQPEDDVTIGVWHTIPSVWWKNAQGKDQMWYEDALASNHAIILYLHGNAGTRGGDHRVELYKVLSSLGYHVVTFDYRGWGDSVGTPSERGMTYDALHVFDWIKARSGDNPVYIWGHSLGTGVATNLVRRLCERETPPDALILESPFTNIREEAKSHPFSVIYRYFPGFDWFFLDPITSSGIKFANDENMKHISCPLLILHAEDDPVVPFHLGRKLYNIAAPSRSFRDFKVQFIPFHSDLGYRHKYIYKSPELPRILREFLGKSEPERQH
Nature of the data set: Inhibition of ABHD12 in mouse brain membrane at 10 uM using TAMRA-FP serine hydrolase probe as substrate preincubated for 25 mins followed by substrate addition and measured after 25 mins SDS-PAGE analysis. It counts as cell membranes. As to conditions: time 50.0 min. In outline: (§1)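 Mouse half-brain membrane fraction (800g supernatants spun at 16000g, 4 °C; pellet in 50 mM Tris-HCl pH 7.4), diluted to 4 mg/mL in PBS. Preincubated 25 min at 25 °C with test agent (10 μM final) or DMSO, then TAMRA-FP (125 nM final) 25 min at 25 °C. Stopped in Laemmli buffer at 90 °C, run on 12% SDS-PAGE, in-gel fluorescence read. Coomassie confirmed loading. Three independent experiments.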

Data set [2] addresses T2, Monoacylglycerol lipase ABHD6 (Mus musculus) (UniProt Q8R2Y0).
T2 sequence (whole entry): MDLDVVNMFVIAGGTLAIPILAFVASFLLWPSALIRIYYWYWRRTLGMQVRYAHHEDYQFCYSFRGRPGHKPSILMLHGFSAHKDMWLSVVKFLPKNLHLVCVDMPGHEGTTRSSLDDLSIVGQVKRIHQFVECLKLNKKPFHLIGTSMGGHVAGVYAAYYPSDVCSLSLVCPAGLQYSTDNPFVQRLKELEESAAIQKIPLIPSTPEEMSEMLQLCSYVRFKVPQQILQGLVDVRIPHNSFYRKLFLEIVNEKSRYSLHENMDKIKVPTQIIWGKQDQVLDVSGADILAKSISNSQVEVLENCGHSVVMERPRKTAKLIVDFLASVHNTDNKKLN
Nature of the data set: Inhibition of ABHD6 in mouse brain membrane at 10 uM using TAMRA-FP serine hydrolase probe as substrate preincubated for 25 mins followed by substrate addition and measured after 25 mins SDS-PAGE analysis. It counts as cell membranes. As to conditions: time 50.0 min. In outline: as §1

Data set [3] is described as follows: Stability of the compound in PBS buffer at pH 7.4 at 500 uM measured up to 24 hrs by UV/LC-MS analysis. It counts as physicochemical. As to conditions: pH 7.4, 24 h.
Data set [4] concerns PDAC-3. Nature of the data set: Synergistic antiproliferative activity against human PDAC-3 cells assessed as increase in ENT1 expression at 5 times IC50 incubated for 24 hrs in presence of gemcitabine by qRT-PCR analysis. It counts as functional, cell-based.
Data set [5] deals with PDAC-3. Nature of the data set: Induction of apoptosis in human PDAC-3 cells assessed as increase in caspase-3 level at IC50 measured after 72 hrs by immunoassay. It counts as functional, cell-based. In outline: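 Cell extracts assayed with a human active caspase-3 ELISA; absorbance 450 nm minus 540 nm. Quantified against a recombinant human caspase-3 standard curve. Triplicate measurements, expressed relative to untreated cells.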

Data set [6] can be described thus: Stability of the compound in MeOH solution at 500 uM measured up to 24 hrs by UV/LC-MS analysis. It counts as physicochemical.
Data set [7] is described as follows: Apparent permeability of the compound in PBS buffer pH 7.4 assessed as membrane retention at 0.5 mM incubated for 5 hrs by PAMPA based UV/LC-MS analysis. It counts as ADME. As to conditions: pH 7.4, 5 h, 500 µM.
Data set [8] is described as follows: Induction of apoptosis in human PDAC-2 cells assessed as fold change in apoptotic rate at IC50 measured after 72 hrs by Annexin-V/FITC staining based assay relative to control. It counts as functional. In outline: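 Then paraformaldehyde-fixed and stained with annexin V/FITC in HEPES/NaCl/CaCl2 buffer, pH 7.4. Fluorescence read at ex 485/em 535 nm, normalised to cell number by crystal violet (595 nm). Expressed relative to untreated control (=1). Triplicate, mean ± SEM.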

In data set [9] the test system is PDAC-3. Put plainly: Antimigratory activity against human PDAC-3 cells assessed as reduction in MMP9 expression at 5 times IC50 incubated for 24 hrs by qRT-PCR analysis. It counts as functional, cell-based.
Data set [10] in a line: Stability of the compound in pooled human plasma at 3 mM measured up to 24 hrs by UV/LC-MS assay. It counts as ADME, cell-free. As to conditions: read-out: Stability.
For data set [11], the system named is PDAC-3. Put plainly: Induction of apoptosis in human PDAC-3 cells at IC50 measured after 72 hrs by Annexin-V/FITC staining based assay. It counts as functional, cell-based. In outline:
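Fixed with paraformaldehyde, stained with annexin V/FITC in HEPES-buffered saline (pH 7.4) with 2.5 mM CaCl2. Fluorescence read at ex 485/em 535 nm and normalised to cell number from crystal violet staining (595 nm). Triplicate measurements, expressed relative to untreated control.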

Data set [12] in a line: Cytotoxicity against human hTERT-HPNE cells assessed as cell growth inhibition incubated for 72 hrs by sulforhodamine B assay. It counts as toxicity, cell-based. The procedure, abridged: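 SRB growth-inhibition assay. Cells were seeded at 5000 per well and treated after 24 h, once a monolayer had formed, with MAGL inhibitors (0.1–50 μM) for 72 h. Cells were then fixed with trichloroacetic acid at 4 °C and stained with SRB. Bound dye was dissolved in Tris base and read at 490 and 540 nm. IC50 came from curve fitting.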
On the technique in general: The SRB assay estimates cell density from bound dye.

The nature of data set [13]: Aqueous solubility of compound at 1 mg/ml incubated for 24 hrs by LC-MS/MS analysis. It counts as physicochemical. The conditions noted are these: buffer.
Data set [14] concerns PDAC-3. Nature of the data set: Induction of apoptosis in human PDAC-3 cells assessed as reduction in Bcl-2 […] expression at 5 times IC50 incubated for 24 hrs by qRT-PCR analysis. It counts as functional, cell-based. Background: Quantitative PCR measures a nucleic acid by following its amplification.
Data set [15] addresses T3, Fatty-acid amide hydrolase 1 (Mus musculus) (UniProt O08914).
T3 sequence (whole entry): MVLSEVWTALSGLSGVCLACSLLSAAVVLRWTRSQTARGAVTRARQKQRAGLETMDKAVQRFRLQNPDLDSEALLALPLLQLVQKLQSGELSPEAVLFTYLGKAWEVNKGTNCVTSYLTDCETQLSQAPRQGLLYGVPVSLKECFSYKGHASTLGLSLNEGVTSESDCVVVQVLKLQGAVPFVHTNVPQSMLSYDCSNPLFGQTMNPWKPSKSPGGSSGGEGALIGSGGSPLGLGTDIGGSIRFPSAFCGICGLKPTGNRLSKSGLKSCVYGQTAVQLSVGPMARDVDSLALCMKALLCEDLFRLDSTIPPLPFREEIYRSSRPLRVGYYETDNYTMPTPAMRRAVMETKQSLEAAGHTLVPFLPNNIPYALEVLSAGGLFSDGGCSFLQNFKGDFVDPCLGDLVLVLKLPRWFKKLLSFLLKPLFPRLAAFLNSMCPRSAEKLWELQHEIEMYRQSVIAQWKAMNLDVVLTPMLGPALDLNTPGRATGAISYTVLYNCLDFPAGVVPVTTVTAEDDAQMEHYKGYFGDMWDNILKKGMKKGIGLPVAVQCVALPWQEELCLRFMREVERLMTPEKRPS
Nature of the data set: Inhibition of FAAH in mouse brain membrane at 10 uM using TAMRA-FP serine hydrolase probe as substrate preincubated for 25 mins followed by substrate addition and measured after 25 mins SDS-PAGE analysis. It counts as cell membranes. As to conditions: time 50.0 min. The procedure, abridged:
as §1

Data set [16] has as its system PDAC-3. Nature of the data set: Antiproliferative activity against human PDAC-3 cells assessed as cell growth inhibition incubated for 72 hrs by sulforhodamine B assay. It counts as functional, cell-based. The procedure, abridged:
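Primary PDAC3 culture in RPMI-1640 with 10% newborn calf serum, penicillin/streptomycin, 37 °C, 5% CO2. Seeded 5000 cells/well; after 24 h exposed 72 h to MAGL inhibitor (0.1–50 μM, DMSO stock diluted in medium).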

In general, IC50 refers to the concentration at which inhibition is half-maximal. As a reminder, the solubility is how much of the substance goes into solution per volume. High values mean much dissolved substance, low ones little dissolved substance.

For the compound `CCCCCCCCCCC[C@@H](C[C@@H]1OC(=O)[C@H]1CCCCCC)OC(=O)[C@H](CC(C)C)NC=O`, the inhibition entry in data set [1] and in data set [2] was “Active” in each case.

As for `O=C(c1cc(O)ccc1F)N1CCC(Cc2cccc(Oc3cc(C(F)(F)F)ccn3)c2)CC1`, the Stability in data set [3] and in data set [6] was above 24 h each time. Moreover, the result in the data set on PDAC-3 [4], in the data set with PDAC-3 [5], in the data set with PDAC-3 [9], in the data set on PDAC-3 [11] and with PDAC-3 [14] was Active. Further, the R% in data set [7] amounted to 38.9%. In [8], the “fold change (FC)” value was 4. The half-life at 3000 µM in data set [10] is above 1440 min. Moreover, the IC50 at 72 h in data set [12] is above 20 µM. In data set [13], this compound came in with a logS0 below -8.676. Also, the solubility in data set [13] is below 1 ng/mL.

For `CN(Cc1cccc(-c2ccncc2)c1)C(=O)Oc1ccc(-c2ccc(C(N)=O)cc2)cc1`, in data set [2], the inhibition result was “Active”.

For the compound `O=C(c1ccc(Sc2cccc(C(F)(F)F)c2)cc1)C1CCN(C(=O)c2cc(O)ccc2F)CC1`, the Stability in data set [3] is above 24 h. This compound showed a Stability in data set [6] above 24 h. Moreover, the R% in data set [7] is 52.6%. Further, in [10], the half-life at 3000 µM is above 1440 min. In data set [13], the logS0 is below -8.702 and the solubility was below 1 ng/mL.

As for `NC(=O)c1cccc(-c2cccc(OC(=O)NC3CCCCC3)c2)c1`, the inhibition entry in [15] is “Active”.

Consider `O=C(Oc1ccc([N+](=O)[O-])cc1)N1CCC(C(O)(c2ccc3c(c2)OCO3)c2ccc3c(c2)OCO3)CC1`, for which the result with PDAC-3 [16], with PDAC-3 [5] and with PDAC-3 [11] was Active.

On to `Nc1ccn([C@@H]2O[C@H](CO)[C@@H](O)C2(F)F)c(=O)n1`, for which the result with PDAC-3 [5] and in the data set with PDAC-3 [11] was Active.

For `O=C(OC(C(F)(F)F)C(F)(F)F)N1CCN(Cc2ccc(C(F)(F)F)cc2N2CCCC2)CC1`, the outcome in the data set on PDAC-3 [16], with PDAC-3 [5] and in the data set with PDAC-3 [11] was Active.
